From ChEMBL document CHEMBL1221386, “Synthesis and pharmacological evaluation of 3-aryl-3-azolylpropan-1-amines as selective triple serotonin/norepinephrine/dopamine reuptake inhibitors” (Bioorg Med Chem Lett, 2010) come the findings set out here.

What is called inhibition is the change of the read-out against control, counted positive when it falls. By half-life is commonly meant the time in which the quantity being followed falls by half. What is called IC50 is the midpoint of a concentration-inhibition curve. As usually defined, the inhibition in vivo is the percentage by which the read-out fell short of the control.

Some results are limits rather than exact numbers.

Series [1] deals with Sodium-dependent serotonin transporter (Rattus norvegicus) (UniProt P31652). Briefly: Displacement of [3H]paroxetine from SERT in rat cerebral cortex at 100 nM. (In general: In a radioligand displacement assay an active substance lowers the binding of a labelled ligand.)
The target of series [2] is T1, Sodium-dependent noradrenaline transporter (Homo sapiens, UniProt P23975). Nature of the series: Inhibition of norepinephrine reuptake at human NET expressed in MDCK cells at 100 nM.
In series [3] the target is T2, Sodium-dependent serotonin transporter (Homo sapiens, UniProt P31645). Nature of the series: Inhibition of serotonin reuptake at human SERT expressed in HEK293 cells at 100 nM.
Target sequence in this assay (P31645 whole entry, looked up): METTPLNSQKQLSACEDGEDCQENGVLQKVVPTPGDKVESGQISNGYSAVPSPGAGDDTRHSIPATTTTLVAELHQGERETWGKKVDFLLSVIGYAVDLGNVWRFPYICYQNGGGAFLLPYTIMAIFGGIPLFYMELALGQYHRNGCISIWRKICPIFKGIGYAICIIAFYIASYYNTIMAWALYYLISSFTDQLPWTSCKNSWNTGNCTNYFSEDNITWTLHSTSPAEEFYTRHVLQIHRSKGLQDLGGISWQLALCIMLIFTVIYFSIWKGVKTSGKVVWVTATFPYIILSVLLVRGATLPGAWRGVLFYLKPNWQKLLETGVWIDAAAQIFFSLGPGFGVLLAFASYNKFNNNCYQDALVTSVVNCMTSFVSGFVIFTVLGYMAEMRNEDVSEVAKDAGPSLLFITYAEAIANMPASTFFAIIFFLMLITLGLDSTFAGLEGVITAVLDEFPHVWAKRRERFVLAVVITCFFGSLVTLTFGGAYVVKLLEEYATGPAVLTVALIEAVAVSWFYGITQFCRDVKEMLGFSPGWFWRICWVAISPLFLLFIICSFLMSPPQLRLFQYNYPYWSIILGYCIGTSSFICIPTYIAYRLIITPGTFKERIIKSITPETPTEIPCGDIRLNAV
Series [4] concerns the target T3, Sodium-dependent dopamine transporter (Homo sapiens, UniProt Q01959). Briefly: Inhibition of dopamine reuptake at human dopamine transporter expressed in CHO cells at 100 nM.
Series [5] relates to Mus musculus. Briefly: Antidepressant activity in mouse assessed as reduction of mobility time by forced swimming test at 30 mg/kg, ip. Also noted: scale not given: the % may be the effect or the level left. The following applies: route intraperitoneal.
Series [6] can be described thus: Half life in human liver microsomes. In kind it is ADME, Microsome. The method in brief:
(§1)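 Metabolic stability in human or rat liver microsomes. Half-lives measurable up to 60 min.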
(In general: Liver microsomes are vesicles of endoplasmic reticulum, rich in cytochrome P450 enzymes.)

Series [7] deals with T3, Sodium-dependent dopamine transporter. Nature of the series: Inhibition of dopamine reuptake at human dopamine transporter expressed in CHO cells. Type of series: cell-based. Summed up: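 CHO-K1 cells stably expressing human DAT, assayed for [3H]DA uptake in duplicate. Nomifensine served as standard. IC50 determined.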
A short description of series [8]: Half life in rat liver microsomes. In kind it is ADME, Microsome. Summed up: as §1
For series [9], the target named is T2, Sodium-dependent serotonin transporter. Nature of the series: Inhibition of serotonin reuptake at human SERT expressed in HEK293 cells. Type of series: cell-based.
Target sequence in this assay (P31645 whole entry): as the sequence (P31645 whole entry, looked up) above
For series [10], the target named is Sodium-dependent serotonin transporter (Rattus norvegicus) (UniProt P31652). Nature of the series: Displacement of [3H]paroxetine from SERT in rat cerebral cortex at 1 uM. In kind it is tissue-based. Summed up:
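Competition binding against 2 nM [3H]paroxetine on freshly prepared rat frontal cortex membranes, homogenized and centrifuged twice at 20,000g, then resuspended in incubation buffer. Tris–HCl pH 7.4 buffer with NaCl and 5 mM KCl. Incubation 2 h at 25 °C, run in triplicate. Nonspecific binding defined with citalopram. Read-out is percent inhibition at 1 µM.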

Series [11] has as its target T1, Sodium-dependent noradrenaline transporter. Nature of the series: Inhibition of norepinephrine reuptake at human NET expressed in MDCK cells. In kind it is cell-based.
Series [12] has as its system Mus musculus. Briefly: Potentiation of […]-induced serotonin syndrome like behavior in po dosed mouse. Type of series: functional. Particulars: read-out: MED. Summed up:
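Mice, oral dosing. For serotonin potentiation, 5-hydroxytryptophan (5-HTP, serotonin precursor) is given to induce serotonin syndrome-like head twitch/stereotypy counts. Response is expressed as % potentiation relative to control group (0%). Minimal effective dose is the lowest dose reaching p <0.05. Doses are in mg/kg.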

The test system of series [13] is Mus musculus. Briefly: Anxiolytic activity in mouse assessed as inhibition of marble buried at 10 mg/kg, ip by marble burying test. In kind it is functional. Particulars: route intraperitoneal.
Series [14] has as its system Mus musculus. Briefly: Antidepressant activity in po dosed mouse assessed as reduction of mobility time by forced swimming test. In kind it is functional. Particulars: read-out: MED. The method in brief:
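Mouse forced swimming test with oral dosing. Read-out is immobility time, expressed as % reduction of immobility. Minimal effective dose is the lowest dose with p <0.05. ED50 is given with 95% confidence limits. Doses are in mg/kg.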

T1 sequence (P23975 whole entry): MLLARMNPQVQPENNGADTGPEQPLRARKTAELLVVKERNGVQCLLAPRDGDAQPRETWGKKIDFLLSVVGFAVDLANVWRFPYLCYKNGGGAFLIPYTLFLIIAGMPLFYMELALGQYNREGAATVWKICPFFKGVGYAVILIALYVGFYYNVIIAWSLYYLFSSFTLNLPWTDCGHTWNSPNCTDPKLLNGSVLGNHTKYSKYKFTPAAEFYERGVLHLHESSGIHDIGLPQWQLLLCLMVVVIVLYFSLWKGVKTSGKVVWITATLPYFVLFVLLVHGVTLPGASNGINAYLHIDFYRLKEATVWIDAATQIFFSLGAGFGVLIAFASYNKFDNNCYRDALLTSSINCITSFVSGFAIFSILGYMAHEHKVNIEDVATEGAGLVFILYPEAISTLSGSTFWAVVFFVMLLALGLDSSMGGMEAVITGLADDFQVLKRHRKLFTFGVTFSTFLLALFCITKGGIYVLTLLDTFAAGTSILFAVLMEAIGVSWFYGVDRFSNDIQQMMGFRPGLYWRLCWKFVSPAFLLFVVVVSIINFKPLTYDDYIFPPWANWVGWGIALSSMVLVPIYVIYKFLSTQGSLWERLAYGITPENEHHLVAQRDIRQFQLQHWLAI
Sodium-dependent serotonin transporter (Rattus norvegicus), sequence (P31652 whole entry): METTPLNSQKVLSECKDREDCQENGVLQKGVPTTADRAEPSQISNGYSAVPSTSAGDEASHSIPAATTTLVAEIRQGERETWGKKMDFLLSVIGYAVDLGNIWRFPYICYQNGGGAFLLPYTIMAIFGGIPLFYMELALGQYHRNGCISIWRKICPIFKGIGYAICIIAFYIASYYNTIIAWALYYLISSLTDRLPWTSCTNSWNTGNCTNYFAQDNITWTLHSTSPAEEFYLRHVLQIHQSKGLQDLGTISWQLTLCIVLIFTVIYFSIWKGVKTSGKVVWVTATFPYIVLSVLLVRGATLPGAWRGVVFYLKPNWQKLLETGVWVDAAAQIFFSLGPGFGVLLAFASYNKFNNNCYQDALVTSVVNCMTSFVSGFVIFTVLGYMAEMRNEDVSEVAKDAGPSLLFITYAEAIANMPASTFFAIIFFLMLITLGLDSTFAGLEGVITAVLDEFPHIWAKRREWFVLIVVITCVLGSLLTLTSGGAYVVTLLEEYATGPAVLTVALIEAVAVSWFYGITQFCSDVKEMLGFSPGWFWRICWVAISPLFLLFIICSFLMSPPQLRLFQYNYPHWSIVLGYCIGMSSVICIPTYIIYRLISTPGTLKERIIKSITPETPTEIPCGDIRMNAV
T3 sequence (Q01959 whole entry): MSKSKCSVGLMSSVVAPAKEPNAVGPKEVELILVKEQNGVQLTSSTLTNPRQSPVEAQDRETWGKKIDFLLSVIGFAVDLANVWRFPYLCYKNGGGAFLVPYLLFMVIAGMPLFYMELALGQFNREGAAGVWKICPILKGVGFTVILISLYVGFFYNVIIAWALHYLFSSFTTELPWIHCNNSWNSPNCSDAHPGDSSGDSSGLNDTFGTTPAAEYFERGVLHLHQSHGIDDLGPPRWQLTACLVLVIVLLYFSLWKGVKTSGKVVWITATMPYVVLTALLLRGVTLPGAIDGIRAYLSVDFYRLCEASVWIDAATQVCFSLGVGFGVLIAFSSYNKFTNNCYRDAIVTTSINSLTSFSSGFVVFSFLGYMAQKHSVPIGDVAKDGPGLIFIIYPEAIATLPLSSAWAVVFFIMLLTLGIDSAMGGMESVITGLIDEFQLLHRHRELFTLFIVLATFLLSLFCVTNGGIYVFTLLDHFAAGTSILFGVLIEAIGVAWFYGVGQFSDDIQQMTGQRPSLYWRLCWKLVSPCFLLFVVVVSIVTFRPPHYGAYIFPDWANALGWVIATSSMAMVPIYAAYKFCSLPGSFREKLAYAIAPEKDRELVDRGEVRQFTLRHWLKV

With `CNCC[C@@H](c1ccc2ccccc2c1)n1nnc(C)n1`, the inhibition in series [1] was determined as 60.2%; in series [2], 79%; in series [3], 82%; in series [4] it was 7%.

`CNCC[C@H](c1ccc(Cl)c(Cl)c1)n1nnc(C)n1`: in series [1], the inhibition stood at 20%.

For the molecule `CNCC[C@H](c1ccc2ccccc2c1)n1nnc(C)n1`, the inhibition in series [1] amounted to 34.5%; in [2], 37%; in series [3] it was 23%; in series [4], 3%.

For the molecule `CN(C)CCC(c1ccc2ccccc2c1)n1ncnn1` (racemic), the Activity in the series on Mus musculus [5] came out at 43.2%. Also, the half-life in [6] amounted to 50 min; in series [8], 3 min. Besides, the figures for the IC50 in series [7], in series [9] and in [11] were 616 nM, 138 nM and 264 nM, respectively. Further, the inhibition came out at 30% in [2], 41% in series [3], 85.1% in series [10] and 20% in series [4].

For the molecule `CN(C)CCC(c1ccc2cc(F)ccc2c1)n1ncnn1` (racemic), the inhibition in [1] was determined as 74.1%; in series [2], 12%; in [3] it was 61%; in series [4], 7%. The half-life was over 60 min in series [6] and 3 min in series [8].

For the molecule `CNCCC(c1ccc2ccccc2c1)n1ncnn1` (racemic), the half-life in series [6] was 49 min; in [8] it was 12 min. Further, the concentration for half-maximal inhibition (IC50) in series [7] was determined as 1240 nM; in [9], 32 nM; in [11] it was 13.3 nM. Moreover, the inhibition in [2] was 84%; in [3], 78%; in series [10] it was 90.4%; in series [4], 10%.

For the molecule `CNCCC(c1ccc2ccccc2c1)n1nnc(-c2ccccc2)n1` (racemic), the Activity with Mus musculus [5] stood at 5.5%. Also, the inhibition in [10] came to 98.4%.

Regarding `CNCCC(c1ccc2cc(F)ccc2c1)n1ncnn1` (racemic), the inhibition in series [1] was 80.1%; in series [2], 25%; in series [3], 59%; in [4], 6%. Also, the half-life in [6] was over 60 min; in [8], 29 min.

For `CNCCC(c1ccc2cc(F)ccc2c1)n1nnc(C)n1` (racemic), the inhibition was 81.3% in [1], 39% in series [2], 58% in series [3] and 10% in series [4]. Further, the half-life in series [6] was over 60 min; in series [8], 27 min.

For `CN(C)CCC(c1ccc(Cl)c(Cl)c1)n1ncnn1` (racemic), the half-life in series [6] came out at 55 min; in series [8], 3 min. In addition, the values for the half-inhibitory concentration (IC50) in series [7], in series [9] and in series [11] were 78 nM, 279 nM and 234 nM, respectively. Besides, the inhibition in [2] was determined as 37%; in series [3], 27%; in series [10], 72%; in series [4], 58%.

Take `CNCCC(c1ccc(Cl)c(Cl)c1)n1ncnn1` (racemic): the half-life in [6] and in [8] was over 60 min each time. Also, the IC50 in series [7] worked out at 116 nM; in [9] it was 181 nM; in series [11], 69 nM. Besides, the inhibition in series [2] worked out at 56%; in [3], 35%; in series [10], 86%; in series [4], 48%.

`CN(C)CCC(c1ccc(Cl)c(Cl)c1)n1nccn1` (racemic): the inhibition in series [10] turned out to be 69.9%.

On to `CN(C)CCC(c1ccc(Cl)cc1)n1ncnn1` (racemic), for which the inhibition in series [10] worked out at 32.4%.

For the molecule `CN(C)CCC(c1ccc(Cl)cc1Cl)n1ncnn1` (racemic), the inhibition in series [1] is -0.2%.

On to `CN(C)CCC(c1ccc(F)c(F)c1)n1ncnn1` (racemic), for which the inhibition in [10] was determined as 25.3%.

As for `CN(C)CCC(c1ccc(OCc2ccccc2)cc1)n1ncnn1` (racemic), the inhibition in series [1] stood at 9.5%.

Turning to `CN(C)CCC(c1ccc2cc(Cl)ccc2c1)n1ncnn1` (racemic), the inhibition in series [2] turned out to be 32%; in series [3], 46%; in [10] it was 54.3%; in series [4], 18%.

`CN(C)CCC(c1ccc2ccccc2c1)n1nnc(-c2ccccc2)n1` (racemic): in series [10], the inhibition was found to be 92.6%.

On to `CN(C)CCC(c1cccc(Cl)c1)n1ncnn1` (racemic), for which the inhibition in series [1] is -5.6%.

For the molecule `CNCCC(c1ccc(Br)cc1)n1ncnn1` (racemic), the inhibition in series [1] turned out to be 10.7%.

`CNCCC(c1ccc(C(F)(F)F)cc1)n1ncnn1` (racemic): the inhibition in series [1] was found to be 15.3%.

For the molecule `CNCCC(c1ccc(Cl)c(Cl)c1)n1nnc(C)n1` (racemic), the inhibition in series [10] stood at 86%.

Take `CNCCC(c1ccc(Cl)c(Cl)c1Cl)n1ncnn1` (racemic): in series [1], the inhibition stood at 39.1%.

Take `CNCCC(c1ccc(Cl)cc1)n1ncnn1` (racemic): the inhibition in series [10] stood at 41.1%.

For `CNCCC(c1ccc(OC(F)(F)F)cc1)n1ncnn1` (racemic), the inhibition in [1] came out at 3.1%.

Turning to `CNCCC(c1ccc(Oc2ccccc2)cc1)n1ncnn1` (racemic), the inhibition in series [1] is -1.7%.

For `CNCCC(c1ccc2cc(C)ccc2c1)n1ncnn1` (racemic), the inhibition in series [2] was found to be 55%; in series [3], 93%; in series [10], 93.3%; in series [4], 3%.

For `CNCCC(c1ccc2cc(Cl)ccc2c1)n1ncnn1` (racemic), the inhibition in series [2] was 20%; in series [3] it was -4%; in [10], 52.1%.

For the molecule `CNCCC(c1ccc2cc(OC)ccc2c1)n1ncnn1` (racemic), the inhibition in [1] is 81.2%; in series [2] it was 70%; in [3] it was 88%; in series [4], 4%.

As for `CNCCC(c1ccc2cc(OC)ccc2c1)n1nnc(C)n1` (racemic), the inhibition in series [1] worked out at 80.2%; in series [2], 84%; in series [3], 82%; in series [4], 3%.

Turning to `CNCCC(c1ccc2ccccc2c1)n1nnc(C)n1` (racemic), in series [10], the inhibition worked out at 93.6%.

For the molecule `CNCCC(c1cccc2ccccc12)n1ncnn1` (racemic), in [10], the inhibition is 51.6%.

With `CNCCC(c1ccccc1Cl)n1nnc(C)n1` (racemic), in series [1], the inhibition came to 5.9%.

Turning to `COc1ccc(C(CCN(C)C)n2ncnn2)cc1Cl` (racemic), the inhibition in series [10] stood at 39.9%.

Consider `COc1ccc(C(CCN(C)C)n2ncnn2)cc1OC` (racemic), for which, in series [1], the inhibition is 12.9%.

As for `COc1ccc2cc(C(CCN(C)C)n3ncnn3)ccc2c1` (racemic), the inhibition came to 33.6% in series [1], 39% in series [2], 44% in series [3] and 36% in [4].

In the case of `Cc1ccc(C(CCN(C)C)n2ncnn2)cc1C` (racemic), the inhibition in series [10] was determined as 49.2%.

On to `Cc1ccc2cc(C(CCN(C)C)n3ncnn3)ccc2c1` (racemic), for which the inhibition in [10] was determined as 87.7%.

With `Cc1nnn(C(CCN(C)C)c2ccc(C(C)(C)C)cc2)n1` (racemic), in [1], the inhibition is -3%.

For `Cc1nnn(C(CCN(C)C)c2ccc(Cl)c(Cl)c2)n1` (racemic), the inhibition in series [10] is 69.4%.

Consider `Cc1nnn(C(CCN(C)C)c2ccc3cc(F)ccc3c2)n1` (racemic), for which the inhibition in series [1] stood at 67.5%; in series [2] it was 10%; in series [3], 61%; in series [4], 6%.

In the case of `Cc1nnn(C(CCN(C)C)c2ccc3ccccc3c2)n1` (racemic), the inhibition in series [10] was 85%.

`CNCCC(Oc1ccc(C(F)(F)F)cc1)c1ccccc1` (stereo not given) [FLUOXETINE]: the minimal effective dose in the series on Mus musculus [12] is 3 mg/kg; in the series on Mus musculus [14], 50 mg/kg. Besides, the inhibition in vivo at 10 mg/kg in the series with Mus musculus [13] came out at 60.3%.
